Assay results reported in PubChem BioAssay AID463171 (The Scripps Research Institute Molecular Screening Center, 2010).
Calls of active or inactive are those of the source.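 How the source made its calls: active means p27 reporter light at least 10 times the solvent-only level, showing blocked p27 breakdown; inactive means ratio under 10.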

Target: Cyclin-dependent kinase inhibitor 1B (Homo sapiens) (UniProt P46527)
Assay: inhibitors of p27 turnover in HeLa cells, late-stage follow-up, counter-screen for Wee1 degradation inhibitor project, cell-based, luminescence, p27-luciferase fusion, powder samples (AID 463171)
Details: HeLa p27-luciferase fusion stability, at 0.1 µM, stronger effect = higher value
Outline: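 Test system: human HeLa cells transiently expressing a p27-luciferase fusion reporter. Compound dosing: single nominal 100 nM (0.1 µM) compound dose. Incubation: 20 h compound treatment at 37 °C. Measured by: luminescence after addition of Brite-lite luciferase reagent. Measure: average fold change versus DMSO vehicle. Control set: DMSO vehicle-treated cells as reference. Repeats: quadruplicate wells.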

Chain of Cyclin-dependent kinase inhibitor 1B (Homo sapiens) (P46527 whole entry, looked up, the tested form may be a part): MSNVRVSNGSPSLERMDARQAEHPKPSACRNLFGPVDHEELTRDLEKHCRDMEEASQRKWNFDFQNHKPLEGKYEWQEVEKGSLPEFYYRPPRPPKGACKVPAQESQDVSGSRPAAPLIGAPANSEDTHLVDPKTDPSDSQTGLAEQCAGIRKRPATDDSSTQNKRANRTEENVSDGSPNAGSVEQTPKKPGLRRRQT

SMILES: O=[N+]([O-])c1cccc2[nH]c(CNc3nc(N4CCOCC4)nc4c3ncn4-c3ccsc3)nc12
- fold change: 4.61 (inactive)

SMILES: c1ccc2[nH]c(CNc3nc(N4CCOCC4)nc4c3ncn4-c3ccsc3)nc2c1
- fold change: 3.13 (inactive)
